Results collected from several papers.
Lines come from different studies, so protocols differ.

For `O=C1CCC(N2Cc3cc(C4CCN(Cc5ccccc5)CC4)ccc3C2=O)C(=O)N1` (stereo not shown), the AUC(0-inf) was 355 ng·h/mL (male CD-1 mouse, plasma; intravenous, 1 mg/kg).
`C[C@@H]1COCCN1c1cc(=O)n2c(n1)N(Cc1cncc(Cl)c1)[C@H](C(F)(F)F)CC2` gave an AUC(0-inf) of 3280 ng·h/mL (C57BL/6 mouse, plasma; intraperitoneal, 10 mg/kg, single dose).
`CN(C)C(=O)c1cc2cnc(Nc3ccc(-c4ccc5c(=O)cc(N6CCOCC6)oc5c4)cc3)nc2n1C1CCCC1` has an AUC(0-inf) of 2890 ng·h/mL (BALB/c mouse, plasma; oral, 20 mg/kg).
For `NCc1cc2c(cc1F)C(=O)N(C1CCC(=O)NC1=O)C2` (stereo not shown), the AUC(0-inf) was 149 ng·h/mL (male CD-1 mouse, plasma; intravenous, 1 mg/kg).
For `CC(C)[C@@H](CS(=O)(=O)C(C)C)N1C(=O)[C@@](C)(CC(=O)O)C[C@H](c2cccc(Cl)c2)[C@H]1c1ccc(Cl)cc1`, the AUC(0-inf) was 36.3 ng·h/mL (FVB mouse, brain; oral, 20 mg/kg, single dose).
The AUC(0-inf) of `CCOC(=O)c1c(NC(=O)CNC(C)C)sc2c1CCCCC2` is reported as 311 ng·h/mL (male mouse, plasma; intraperitoneal, 5 mg/kg, single dose).
`Cc1nc2ccc(OCc3ccc(C(F)(F)F)cc3)cc2[nH]1` has an AUC(0-inf) of 3800 ng·h/mL (male BALB/c mouse, plasma; intravenous, 1 mg/kg).
`CCOC(=O)C1=C(CN2CCC[C@@H]2C(=O)Nc2ccc(B(O)O)cc2)NC(c2nccs2)=N[C@H]1c1ccc(F)cc1Br` has an AUC(0-inf) of 723 ng·h/mL (CD-1 mouse, plasma; intravenous, 2 mg/kg).
The AUC of `CCn1c(=O)c(-c2cc(NC(=O)Nc3ccccc3)c(F)cc2Br)cc2cnc(NC)cc21` is reported as 2310 ng·h/mL (male mouse, plasma; oral, 15 mg/kg, single dose).
The AUC(0-inf) of `OCc1nc2ccc(NCc3ccc(C(F)(F)F)cc3)cc2[nH]1` is reported as 482 ng·h/mL (male BALB/c mouse, plasma; intravenous, 1 mg/kg).
With `COc1cccc2c(N3CCC(CCP(=O)(O)O)CC3)ncnc12` the AUC(0-inf) was 751 ng·h/mL (female C57BL/6 mouse, brain; subcutaneous, 50 mg/kg).
The AUC(0-t) of `NCc1ccc(-c2nn(Cc3ccncc3)c3ccccc23)o1` is reported as 5240 ng·h/mL (male CD-1 mouse, plasma; intraperitoneal, 30 mg/kg).
With `COCC(=O)N1CCc2[nH]c3c(Cl)c(Cl)ccc3c2[C@@H]1C` the AUC(0-inf) was 3.28 µM·h (C57BL/6 mouse, blood; intravenous, 1 mg/kg).
